Test results taken from ChEMBL document CHEMBL4138171, “Design, synthesis and biological evaluation of novel aryldiketo acids with enhanced antibacterial activity against multidrug resistant bacterial strains” (Eur J Med Chem, 2018).
In brackets after ≈: the same amount, converted by molar mass.

How the values were obtained:
Albumin [1] = target: T1, Albumin (Homo sapiens, UniProt P02768); test: Binding affinity to human serum albumin at 303K by Van't Hoff plot method; format: ADME; details: isolated protein
Outline: (§1)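 Fatty acid-free HSA held at 5 × 10^-7 M in 30 mM PBS pH 7.38, titrated with compound DMSO stock at 0.5–8 molar equivalents (final DMSO ≤2%). Equilibrated 20 min after each addition. Fluorescence excitation 280 nm, emission 300–450 nm, PBS background subtracted. Quenching recorded at 293, 303 and 310 K and analysed by Stern-Volmer, molar ratio and van't Hoff treatment.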

Albumin [2] = target: T1, Albumin; test: Binding affinity to human serum albumin at 310K by Van't Hoff plot method; format: ADME; details: isolated protein; outline: as §1
Albumin [3] = target: T1, Albumin; test: Binding affinity to human serum albumin at 293K by Van't Hoff plot method; format: ADME; details: isolated protein; outline: as §1
Enterococcus faecalis = test: Antibacterial activity against Enterococcus faecalis NCTC 12697 after 16 hrs by microdilution method; format: functional; details: NCTC 12697, 16 h
Outline: (§2)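 Broth microdilution in cation-adjusted Mueller-Hinton broth (20 mg/l Ca2+, 10 mg/L Mg2+), inoculum 5×10^5 CFU/mL. Compounds from DMSO stocks, final DMSO <1%, tested over 0.12–128 µg/ml. Incubated 37 °C and read visually after 16 h. MIC is the lowest concentration with no visible growth, determined at least twice and converted to µmol/L.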

Bacillus subtilis = test: Antibacterial activity against Bacillus subtilis NCTC 10400 after 16 hrs by microdilution method; format: functional; details: NCTC 10400, 16 h; outline: as §2
Staphylococcus aureus [4] = test: Antibacterial activity against methicillin-sensitive Staphylococcus aureus NCTC 12981 after 16 hrs by microdilution method; format: functional; details: NCTC 12981, 16 h; outline: as §2
Staphylococcus aureus [5] = test: Antibacterial activity against methicillin-resistant Staphylococcus aureus NCTC 13373 after 16 hrs by microdilution method; format: functional; details: NCTC 13373, 16 h
Outline: (§3)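 Broth microdilution in cation-adjusted Mueller-Hinton broth (20 mg/l Ca2+, 10 mg/L Mg2+), inoculum 5×10^5 CFU/mL. Compounds in DMSO, solvent under 1% in well, tested over 0.12-128 µg/ml. […] Each determined at least twice; values converted to µmol/L.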

Staphylococcus aureus [6] = test: Antibacterial activity against Norfloxacin-resistant Staphylococcus aureus 1199B over-expressing NorA after 16 hrs by microdilution method; format: functional; outline: as §3
Staphylococcus aureus [7] = test: Antibacterial activity against erythromycin-resistant Staphylococcus aureus RN4220 after 16 hrs by microdilution method; format: functional; details: RN4220, 16 h; outline: as §3
Staphylococcus aureus [8] = test: Antibacterial activity against Staphylococcus aureus EMRSA-15 after 16 hrs by microdilution method; format: functional; details: EMRSA-15, 16 h; outline: as §2
Staphylococcus aureus [9] = test: Antibacterial activity against tetracycline/methicillin-resistant Staphylococcus aureus XU212 after 16 hrs by microdilution method; format: functional; details: XU212, 16 h; outline: as §3
Escherichia coli = test: Antibacterial activity against Escherichia coli NCTC 12241 after 16 hrs by microdilution method; format: functional; details: NCTC 12241, 16 h; outline: as §2
[10] = Cytotoxicity against human MRC5 cells; format: cell-based
Albumin [11] = target: T1, Albumin; test: Binding affinity to human serum albumin at 293K by Stern-Volmer plot method; format: ADME; details: isolated protein; outline: as §1
Albumin [12] = target: T1, Albumin; test: Binding affinity to human serum albumin at 303K by Stern-Volmer plot method; format: ADME; details: isolated protein; outline: as §1
Albumin [13] = target: T1, Albumin; test: Binding affinity to human serum albumin at 310K by Stern-Volmer plot method; format: ADME; details: isolated protein; outline: as §1
Albumin [14] = target: T1, Albumin; test: Binding affinity to human serum albumin at 293K by fluorescence spectroscopic method; format: ADME; details: isolated protein; outline: as §1
Albumin [15] = target: T1, Albumin; test: Binding affinity to human serum albumin at 303K by fluorescence spectroscopic method; format: ADME; details: isolated protein; outline: as §1
Albumin [16] = target: T1, Albumin; test: Binding affinity to human serum albumin at 310K by fluorescence spectroscopic method; format: ADME; details: isolated protein; outline: as §1
Albumin [17] = target: T1, Albumin; test: Binding affinity to human serum albumin assessed as Gibbs free energy change at 293K by Van't Hoff plot method; format: ADME; details: isolated protein; outline: as §1
Albumin [18] = target: T1, Albumin; test: Binding affinity to human serum albumin assessed as Gibbs free energy change at 303K by Van't Hoff plot method; format: ADME; details: isolated protein; outline: as §1
Albumin [19] = target: T1, Albumin; test: Binding affinity to human serum albumin assessed as Gibbs free energy change at 310K by Van't Hoff plot method; format: ADME; details: isolated protein; outline: as §1
Albumin [20] = target: T1, Albumin; test: Binding affinity to human serum albumin assessed as change in enthalpy at 293K by Van't Hoff plot method; format: ADME; details: isolated protein; outline: as §1
Albumin [21] = target: T1, Albumin; test: Binding affinity to human serum albumin assessed as change in entropy at 293K by Van't Hoff plot method; format: ADME; details: isolated protein; outline: as §1
[22] = Acidity constant, pKa of the compound at 5 x 10^-5 M by UV/Vis spectrophotometric titration method; format: physicochemical
Outline: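 Spectrophotometric titration at 20 ± 0.5 °C of a 5 × 10^-5 M working solution (ethanol, then 10 mM phosphate buffer pH 10.44, I = 0.1 M NaCl). Acidified stepwise with H3PO4 to pH ~4, with pH monitored continuously. UV/Vis spectra 210–600 nm against blank. pKa2 taken from the slope of the linearized absorbance equation. Three sets; mean ± 95% CI.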

[23] = Octanol/phosphate buffer distribution co-efficient, log D of the compound at 7.4 by shake-flask method; format: physicochemical; details: pH 7.4
Outline: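 Shake-flask partition between octanol and 10 mM phosphate buffer pH 7.4. Compound stock 5.0 × 10^-3 M in buffer-saturated octanol. Aqueous concentration measured spectrophotometrically against a calibration curve; octanol concentration taken by difference. Three octanol/buffer volume ratios; mean ± 95% CI.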

Staphylococcus aureus [24] = test: Potency index, ratio of norfloxacin MIC to test compound MIC for Norfloxacin-resistant Staphylococcus aureus 1199B over-expressing NorA; format: functional

T1 sequence (P02768 whole entry): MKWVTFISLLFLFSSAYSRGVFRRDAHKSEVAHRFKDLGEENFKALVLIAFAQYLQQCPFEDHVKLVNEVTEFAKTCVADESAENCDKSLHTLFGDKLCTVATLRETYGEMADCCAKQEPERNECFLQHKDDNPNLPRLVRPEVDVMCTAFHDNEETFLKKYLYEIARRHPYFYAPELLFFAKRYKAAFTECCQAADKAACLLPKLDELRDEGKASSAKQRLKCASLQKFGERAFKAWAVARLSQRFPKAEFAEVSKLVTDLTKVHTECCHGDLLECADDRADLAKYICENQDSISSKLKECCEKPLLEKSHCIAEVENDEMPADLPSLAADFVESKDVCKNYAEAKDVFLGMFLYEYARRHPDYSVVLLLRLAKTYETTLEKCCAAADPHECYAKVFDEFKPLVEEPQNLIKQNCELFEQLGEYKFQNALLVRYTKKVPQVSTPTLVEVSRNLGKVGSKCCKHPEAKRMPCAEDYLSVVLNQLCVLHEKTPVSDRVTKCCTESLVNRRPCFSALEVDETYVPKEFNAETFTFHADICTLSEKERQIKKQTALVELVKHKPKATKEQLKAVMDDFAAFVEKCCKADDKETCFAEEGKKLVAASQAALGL

## O=C(O)/C(O)=C/C(=O)c1cc(C2CCCCC2)ccc1C1CCCCC1
Albumin [1]
  lnK: 14.29 M⁻¹
Albumin [2]
  lnK: 14.21 M⁻¹
Albumin [3]
  lnK: 14.36 M⁻¹
Enterococcus faecalis
  MIC: 6 µM
Bacillus subtilis
  MIC: 125 µM (≈ 44.6 µg/mL)
Staphylococcus aureus [4]
  MIC: 11 µM (≈ 3.92 µg/mL)
Staphylococcus aureus [5]
  MIC: 11 µM
Staphylococcus aureus [6]
  MIC: 11 µM (≈ 3.92 µg/mL)
Staphylococcus aureus [7]
  MIC: 11 µM (≈ 3.92 µg/mL)
Staphylococcus aureus [8]
  MIC: 22 µM (≈ 7.84 µg/mL)
Staphylococcus aureus [9]
  MIC: 11 µM (≈ 3.92 µg/mL)
Escherichia coli
  MIC: > 128 µg/mL
[10]
  IC90: 30 µM
Albumin [11]
  KSV: 1.72 ×10⁶ /M
  Ka: 1.06 ×10⁶ /M
  Kq: 2.42 ×10¹⁴ /M/s
Albumin [12]
  KSV: 1.6 ×10⁶ /M
  Ka: 1.02 ×10⁶ /M
  Kq: 2.26 ×10¹⁴ /M/s
Albumin [13]
  KSV: 1.48 ×10⁶ /M
  Ka: 0.95 ×10⁶ /M
  Kq: 2.09 ×10¹⁴ /M/s
Albumin [14]
  logKb: 7.02
Albumin [15]
  logKb: 6.84
Albumin [16]
  logKb: 6.75
Albumin [17]
  deltaG: -8.36 kcal/mol
Albumin [18]
  deltaG: -8.6 kcal/mol
Albumin [19]
  deltaG: -8.75 kcal/mol
Albumin [20]
  deltaH: -1.59 kcal/mol
Albumin [21]
  deltaS: 96.76 J/mol/K
[22]
  pKa at 50 µM: 7.56
[23]
  logD: 2.6

## CC(C)c1cc(C(C)C)c(C(=O)/C=C(\O)C(=O)O)c(C(C)C)c1
Enterococcus faecalis
  MIC: > 128 µg/mL
Bacillus subtilis
  MIC: 25 µM (≈ 7.96 µg/mL)
Staphylococcus aureus [4]
  MIC: 13 µM (≈ 4.14 µg/mL)
Staphylococcus aureus [5]
  MIC: > 128 µg/mL
Staphylococcus aureus [6]
  MIC: 25 µM (≈ 7.96 µg/mL)
Staphylococcus aureus [7]
  MIC: 50 µM (≈ 15.9 µg/mL)
Staphylococcus aureus [8]
  MIC: 25 µM (≈ 7.96 µg/mL)
Staphylococcus aureus [9]
  MIC: 50 µM (≈ 15.9 µg/mL)
Escherichia coli
  MIC: > 128 µg/mL
[10]
  IC90: 90 µM

## CCc1cc(CC)c(C(=O)/C=C(\O)C(=O)O)c(CC)c1
Staphylococcus aureus [6]
  MIC: 116 µM (≈ 32.1 µg/mL)
Staphylococcus aureus [7]
  MIC: 232 µM (≈ 64.1 µg/mL)
Staphylococcus aureus [8]
  MIC: 232 µM (≈ 64.1 µg/mL)
Staphylococcus aureus [9]
  MIC: 232 µM (≈ 64.1 µg/mL)
Escherichia coli
  MIC: > 128 µg/mL
Staphylococcus aureus [24]
  Ratio: 10
